Data: ChEMBL document CHEMBL1151686, “Antimalarial activity enhancement in hydroxymethylcarbonyl (HMC) isostere-based dipeptidomimetics targeting malarial aspartic protease plasmepsin” (Bioorg Med Chem, 2008)

Tests used:
[1] = target: Protease (Human immunodeficiency virus 1) (UniProt Q9YQ12); test: Inhibition of recombinant HIV1 protease at 50 nM
Method in brief: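 Recombinant HIV-1 PR (2 μg/mL stock) was mixed with inhibitor (500 nM solution in DMSO) in MES–NaOH pH 5.5 buffer containing DTT, EDTA and 1 M NaCl. The reaction was started with substrate H-Lys-Ala-Arg-Val-Tyr-Phe(p-NO₂)-Glu-Ala-Nle-NH₂ (1.0 mM solution) and run 15 min at 37 °C, then stopped with 1M HCl. The cleaved N-terminal fragment was quantified by reversed-phase C18 HPLC.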

Plasmepsin II = Plasmepsin II (Plasmodium falciparum, UniProt P46925); test: Inhibition of Plasmodium falciparum plasmepsin-2
Sequence of Plasmepsin II (P46925 whole entry): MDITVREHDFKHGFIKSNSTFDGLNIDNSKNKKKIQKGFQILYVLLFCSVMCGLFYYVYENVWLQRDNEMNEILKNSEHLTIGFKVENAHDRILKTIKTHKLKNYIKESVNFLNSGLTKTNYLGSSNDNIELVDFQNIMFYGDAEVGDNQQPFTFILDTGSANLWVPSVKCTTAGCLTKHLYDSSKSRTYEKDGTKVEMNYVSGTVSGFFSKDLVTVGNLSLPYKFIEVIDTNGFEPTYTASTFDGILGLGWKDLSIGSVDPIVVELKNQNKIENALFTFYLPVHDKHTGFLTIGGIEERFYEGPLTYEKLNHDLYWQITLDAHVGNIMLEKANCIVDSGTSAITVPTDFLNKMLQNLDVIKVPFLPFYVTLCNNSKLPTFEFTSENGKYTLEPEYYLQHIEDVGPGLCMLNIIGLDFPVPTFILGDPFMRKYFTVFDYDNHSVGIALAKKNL
Method in brief: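 Plm II (400 nM) hydrolysis of chromogenic substrate H-Ala-Leu-Glu-Arg-Thr-Phe-Phe(p-NO2)-Ser-Phe-Pro-Thr-OH (163 μM) in 10 mM sodium formate pH 4.0, 2% DMSO, 25 °C, with increasing inhibitor. Rates fitted to tight-binding competitive inhibition equations for Ki.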

[2] = Cytotoxicity against rat L6 cells after 72 hrs by Alamar blue resazurin assay; format: cell-based; details: read-out: TD50
Plasmodium falciparum = test: Antimalarial activity against chloroquine-sensitive Plasmodium falciparum NF54 in type O+ human erythrocytes after 48 hrs as reduced [3H]hypoxanthine uptake; format: functional, organism-based
Method in brief: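 NF54 parasites grown in 2.4% O+ human erythrocyte suspension in RPMI 1640 with 25 mM HEPES, 27 mM NaHCO3, 10% heat-inactivated O+ human serum, under 3% O2/4% CO2/93% N2. Compounds serially diluted in 0.2% DMSO medium, incubated with culture 48 h, then 0.6 μCi [3H]hypoxanthine added for 20 h. Harvested on glass filters, scintillation counted. IC50 from dose-response curves.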

Sequence of Protease (Human immunodeficiency virus 1) (Q9YQ12 as listed by the source): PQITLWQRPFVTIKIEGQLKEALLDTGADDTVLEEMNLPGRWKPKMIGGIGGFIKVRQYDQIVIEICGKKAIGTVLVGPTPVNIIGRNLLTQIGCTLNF

Structure (SMILES)	inhibition [1]	Ki (Plasmepsin II)	CC50 at 72 h [2]	EC50 (Plasmodium falciparum)
Cc1cc(N)cc(C)c1OCC(=O)N[C@@H](Cc1ccccc1)[C@H](O)C(=O)N1CSC(C)(C)[C@H]1C(=O)N[C@H]1c2ccccc2C[C@H]1O	96%	23 nM	–	–
CCCCNc1cc(C)c(OCC(=O)N[C@@H](Cc2ccccc2)[C@H](O)C(=O)N2CSC(C)(C)[C@H]2C(=O)N[C@H]2c3ccccc3C[C@H]2O)c(C)c1	85%	30 nM	22000 nM	540 nM
CC1(C)SCN(C(=O)[C@@H](O)[C@H](Cc2ccccc2)NC(=O)COc2ccccc2CO)[C@@H]1C(=O)N[C@H]1c2ccccc2C[C@H]1O	61%	132 nM	–	–
CC1(C)SCN(C(=O)[C@@H](O)[C@H](Cc2ccccc2)NC(=O)COc2ccc(CO)cc2)[C@@H]1C(=O)N[C@H]1c2ccccc2C[C@H]1O	37%	10 nM	> 120000 nM	1100 nM
CCCCCNc1cc(C)c(OCC(=O)N[C@@H](Cc2ccccc2)[C@H](O)C(=O)N2CSC(C)(C)[C@H]2C(=O)N[C@H]2c3ccccc3C[C@H]2O)c(C)c1	78%	26 nM	12000 nM	430 nM
CC1(C)SCN(C(=O)[C@@H](O)[C@H](Cc2ccccc2)NC(=O)COc2ccccc2N)[C@@H]1C(=O)N[C@H]1c2ccccc2C[C@H]1O	62%	126 nM	–	–
Cc1cccc(C)c1OCC(=O)N[C@@H](Cc1ccccc1)[C@H](O)C(=O)N1CSC(C)(C)[C@H]1C(=O)N[C@H]1c2ccccc2C[C@H]1O	98%	–	–	–
CC1(C)SCN(C(=O)[C@@H](O)[C@H](Cc2ccccc2)NC(=O)COc2ccc(N)cc2)[C@@H]1C(=O)N[C@H]1c2ccccc2C[C@H]1O	27%	28 nM	–	> 8000 nM
CC1(C)SCN(C(=O)[C@@H](O)[C@H](Cc2ccccc2)NC(=O)COc2ccc(O)cc2)[C@@H]1C(=O)N[C@H]1c2ccccc2C[C@H]1O	31%	10 nM	–	> 8000 nM
CNc1cc(C)c(OCC(=O)N[C@@H](Cc2ccccc2)[C@H](O)C(=O)N2CSC(C)(C)[C@H]2C(=O)N[C@H]2c3ccccc3C[C@H]2O)c(C)c1	91%	25 nM	> 120000 nM	450 nM
CC1(C)SCN(C(=O)[C@@H](O)[C@H](Cc2ccccc2)NC(=O)COc2cccc([N+](=O)[O-])c2)[C@@H]1C(=O)N[C@H]1c2ccccc2C[C@H]1O	12%	38 nM	58000 nM	2800 nM
Cc1cc(F)cc(C)c1OCC(=O)N[C@@H](Cc1ccccc1)[C@H](O)C(=O)N1CSC(C)(C)[C@H]1C(=O)N[C@H]1c2ccccc2C[C@H]1O	87%	19 nM	29000 nM	1400 nM
Cc1ccc(OCC(=O)N[C@@H](Cc2ccccc2)[C@H](O)C(=O)N2CSC(C)(C)[C@H]2C(=O)N[C@H]2c3ccccc3C[C@H]2O)cc1	27%	55 nM	–	> 8000 nM
Cc1cc(NCc2cccnc2)cc(C)c1OCC(=O)N[C@@H](Cc1ccccc1)[C@H](O)C(=O)N1CSC(C)(C)[C@H]1C(=O)N[C@H]1c2ccccc2C[C@H]1O	91%	21 nM	> 120000 nM	500 nM
CC(C)c1cccc(C(C)C)c1OCC(=O)N[C@@H](Cc1ccccc1)[C@H](O)C(=O)N1CSC(C)(C)[C@H]1C(=O)N[C@H]1c2ccccc2C[C@H]1O	0%	23 nM	6300 nM	2900 nM
COc1ccc(OCC(=O)N[C@@H](Cc2ccccc2)[C@H](O)C(=O)N2CSC(C)(C)[C@H]2C(=O)N[C@H]2c3ccccc3C[C@H]2O)cc1	38%	479 nM	–	–
Cc1cc(NCc2ccccn2)cc(C)c1OCC(=O)N[C@@H](Cc1ccccc1)[C@H](O)C(=O)N1CSC(C)(C)[C@H]1C(=O)N[C@H]1c2ccccc2C[C@H]1O	91%	10 nM	> 120000 nM	300 nM

Structure (SMILES)	inhibition [1]	Ki (Plasmepsin II)	CC50 at 72 h [2]	EC50 (Plasmodium falciparum)
COc1cccc(OCC(=O)N[C@@H](Cc2ccccc2)[C@H](O)C(=O)N2CSC(C)(C)[C@H]2C(=O)N[C@H]2c3ccccc3C[C@H]2O)c1	10%	4 nM	–	> 8000 nM
Cc1cc(NCc2ccncc2)cc(C)c1OCC(=O)N[C@@H](Cc1ccccc1)[C@H](O)C(=O)N1CSC(C)(C)[C@H]1C(=O)N[C@H]1c2ccccc2C[C@H]1O	91%	6 nM	> 120000 nM	490 nM
CC1(C)SCN(C(=O)[C@@H](O)[C@H](Cc2ccccc2)NC(=O)COc2ccccc2[N+](=O)[O-])[C@@H]1C(=O)N[C@H]1c2ccccc2C[C@H]1O	9%	55 nM	–	–
CC1(C)SCN(C(=O)[C@@H](O)[C@H](Cc2ccccc2)NC(=O)COc2cccc(N)c2)[C@@H]1C(=O)N[C@H]1c2ccccc2C[C@H]1O	29%	29 nM	–	> 8000 nM
CCNc1cc(C)c(OCC(=O)N[C@@H](Cc2ccccc2)[C@H](O)C(=O)N2CSC(C)(C)[C@H]2C(=O)N[C@H]2c3ccccc3C[C@H]2O)c(C)c1	84%	7 nM	64000 nM	720 nM
Cc1ccccc1OCC(=O)N[C@@H](Cc1ccccc1)[C@H](O)C(=O)N1CSC(C)(C)[C@H]1C(=O)N[C@H]1c2ccccc2C[C@H]1O	72%	145 nM	–	–
CC1(C)SCN(C(=O)[C@@H](O)[C@H](Cc2ccccc2)NC(=O)COc2cccc(O)c2)[C@@H]1C(=O)N[C@H]1c2ccccc2C[C@H]1O	13%	10 nM	–	> 8000 nM
CC1(C)SCN(C(=O)[C@@H](O)[C@H](Cc2ccccc2)NC(=O)COc2cccc(CO)c2)[C@@H]1C(=O)N[C@H]1c2ccccc2C[C@H]1O	24%	9 nM	–	> 8000 nM
Cc1cc(O)cc(C)c1OCC(=O)N[C@@H](Cc1ccccc1)[C@H](O)C(=O)N1CSC(C)(C)[C@H]1C(=O)N[C@H]1c2ccccc2C[C@H]1O	98%	5 nM	–	3300 nM
Cc1cc(N(C)C)cc(C)c1OCC(=O)N[C@@H](Cc1ccccc1)[C@H](O)C(=O)N1CSC(C)(C)[C@H]1C(=O)N[C@H]1c2ccccc2C[C@H]1O	86%	21 nM	45000 nM	1200 nM
CC1(C)SCN(C(=O)[C@@H](O)[C@H](Cc2ccccc2)NC(=O)COc2ccccc2O)[C@@H]1C(=O)N[C@H]1c2ccccc2C[C@H]1O	34%	112 nM	–	–
CC1(C)SCN(C(=O)[C@@H](O)[C@H](Cc2ccccc2)NC(=O)COc2c(Cl)cccc2Cl)[C@@H]1C(=O)N[C@H]1c2ccccc2C[C@H]1O	95%	39 nM	–	5200 nM
CC1(C)SCN(C(=O)[C@@H](O)[C@H](Cc2ccccc2)NC(=O)COc2ccc([N+](=O)[O-])cc2)[C@@H]1C(=O)N[C@H]1c2ccccc2C[C@H]1O	53%	25 nM	63000 nM	4200 nM
COc1cccc(OC)c1OCC(=O)N[C@@H](Cc1ccccc1)[C@H](O)C(=O)N1CSC(C)(C)[C@H]1C(=O)N[C@H]1c2ccccc2C[C@H]1O	54%	782 nM	–	–
Cc1cccc(OCC(=O)N[C@@H](Cc2ccccc2)[C@H](O)C(=O)N2CSC(C)(C)[C@H]2C(=O)N[C@H]2c3ccccc3C[C@H]2O)c1	13%	42 nM	–	> 8000 nM
COc1ccccc1OCC(=O)N[C@@H](Cc1ccccc1)[C@H](O)C(=O)N1CSC(C)(C)[C@H]1C(=O)N[C@H]1c2ccccc2C[C@H]1O	27%	153 nM	–	–
CC1(C)SCN(C(=O)[C@@H](O)[C@H](Cc2ccccc2)NC(=O)COc2c(F)cccc2F)[C@@H]1C(=O)N[C@H]1c2ccccc2C[C@H]1O	58%	14 nM	55000 nM	3300 nM
